Assay results taken from ChEMBL document CHEMBL4138310 (J Med Chem, 2018).

Key:
[1] = tested on: Human immunodeficiency virus 1; assay: Antiviral activity against wild-type HIV1 pNL4-3 infected in CMVdeltaR8.91 transfected 293T cells after 48 hrs by lentiviral vector-based luciferase reporter gene assay; format: functional, organism-based; details: Human immunodeficiency virus 1, pNL4-3, HEK-293T
Summary of the method: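 pNL4-3-based luciferase reporter lentiviral vector made by transfecting 293T cells with pCMV-ΔR8.91 (wild-type or V32I/L33F/I54M/V82I or V32I/L33F/I54M/I84V protease) plus luciferase transfer and envelope plasmids, with or without inhibitor. After 48 h, fresh 293T cells infected with vector. IC50 for suppression of luciferase transduction taken from dose-response curve.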

[2] = Cytotoxicity against human MT4 cells after 5 days by MTT assay; format: cell-based; details: read-out: TD50
Summary of the method: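 Uninfected MT-4 cells given compound at several concentrations in 1% DMSO solution with 10% FBS. Incubated 5 days at 37 °C in CO2, in triplicate. Viability read by MTT optical density, with TD50 taken as the cytotoxic measure.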

[3] = target: Protease (Human immunodeficiency virus 1) (UniProt Q9YQ12); assay: Inhibition of recombinant HIV1 protease at 1 nM using H-Lys-Ala-Arg-Val-Tyr-Phe(p-NO2)-Glu-Ala-Nle-NH2 as substrate preincubated for 5 mins followed by substrate addition measured after 3 hrs by fluorescence-based assay
Summary of the method: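 Recombinant HIV-1 protease (40 ng/mL stock in pH 5.0 acetate/EDTA/NaCl/2-mercaptoethanol/NP-40/glycerol) mixed with inhibitor (10 nM solution in DMSO) in 200 mM MES-NaOH pH 5.5 with 2 mM DTT, 2 mM EDTA and 1 M NaCl. Preincubated 5 min at 37 °C, then 1.0 mM substrate solution added and incubated 3 h at 37 °C. Stopped with 1 N HCl. The Lys-Ala-Arg-Val-Tyr-OH product was quantified by RP-HPLC with fluorescence (Ex 275, Em 305 nm). Single determination.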

[4] = tested on: Human immunodeficiency virus 1; assay: Antiviral activity against wild-type HIV1 pNL4-3 infected in human MT4 cells assessed as inhibition of virus-induced cytopathic effect after 5 days in absence of human serum by MTT assay; format: functional, organism-based; details: Human immunodeficiency virus 1, pNL4-3, MT4, 120 h
Summary of the method: (§1)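 MT-4 cells inoculated with HIV-1 pNL4-3, then given an equal volume of compound at several concentrations in 1% DMSO solution with 10% FBS. Incubated 5 days at 37 °C in CO2, in triplicate. MTT read by optical density, percent reduction of cytopathic effect calculated, and EC50 fitted to the median-effect equation. Values averaged over n = 3; the 50% human serum condition was run alongside.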

[5] = Ratio of EC50 for inhibition of protease L10F/V32I/M46I/I47V/Q58E/I84V mutant in HIV1 A17 infected in human MT4 cells to EC50 for wild-type HIV-1 pNL4-3 infected in human MT4 cells; format: functional, Human immunodeficiency virus 1
Summary of the method: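 Ratio of EC50 values from MT-4 cytopathic-effect MTT assays (5 days, 37 °C, triplicate, median-effect fit). Numerator is LPV-resistant strain A1711, denominator is wild-type HIV-1 pNL4-3.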

[6] = tested on: Human immunodeficiency virus 1; assay: Ratio of EC50 for wild-type HIV1 pNL4-3 infected in human MT4 in presence of 50% of human serum to EC50 for wild-type HIV-1 pNL4-3 infected in human MT4 in absence of human serum; format: functional
Summary of the method: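 Serum binding effect calculated as the pNL4-3 EC50 in 50% human serum divided by the EC50 in 0% serum, using MT-4 cytopathic-effect MTT assays run for 5 days at 37 °C.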

[7] = tested on: Human immunodeficiency virus 1; assay: Antiviral activity against wild-type HIV1 pNL4-3 infected in human MT4 cells assessed as inhibition of virus-induced cytopathic effect after 5 days in presence of 50 % of human serum by MTT assay; format: functional, organism-based; details: Human immunodeficiency virus 1, pNL4-3, MT4, 120 h; summary of the method: as §1
[8] = tested on: Human immunodeficiency virus 1; assay: Antiviral activity against wild-type HIV1 3B infected in human MT4 cells assessed as inhibition of virus-induced cytopathic effect after 5 days in presence of 50 % of human serum by MTT assay; format: functional, organism-based; details: Human immunodeficiency virus 1, 3B, MT4, 120 h
[9] = tested on: Human immunodeficiency virus 1; assay: Ratio of EC50 for wild-type HIV1 3B infected in human MT4 in presence of 50% of huma serum to EC50 for wild-type HIV-1 pNL4-3 infected in human MT4 in absence of human serum; format: functional
Summary of the method: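 Serum binding effect: EC50 measured with 50% human serum divided by EC50 measured without serum. Each EC50 came from protection of MT-4 cells from HIV-induced cytopathic effect. Infected cells were exposed to several compound concentrations in 1% DMSO with 10% FBS for 5 days at 37 °C in triplicate, read by MTT optical density, and fitted to a median-effect equation.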

[10] = Ratio of EC50 for inhibition of HIV1 A17 protease L10F/V32I/M46I/I47V/Q58E/I84V mutant infected in human MT4 cells to EC50 for wild-type HIV-1 3B infected in human MT4 cells; format: functional, Human immunodeficiency virus 1
[11] = tested on: Human immunodeficiency virus 1; assay: Antiviral activity against wild-type HIV1 3B infected in human MT4 cells assessed as inhibition of virus-induced cytopathic effect after 5 days by MTT assay; format: functional, organism-based; details: Human immunodeficiency virus 1, 3B, MT4, 120 h
[12] = tested on: Human immunodeficiency virus 1; assay: Antiviral activity against wild-type HIV1 3B infected in human MT4 cells assessed as inhibition of virus-induced cytopathic effect after 5 days in absence of human serum by MTT assay; format: functional, organism-based; details: Human immunodeficiency virus 1, 3B, MT4, 120 h
[13] = tested on: Human immunodeficiency virus 1; assay: Ratio of EC50 for wild-type HIV1 3B infected in human MT4 in presence of 50% of huma serum to EC50 for wild-type HIV-1 3B infected in human MT4 in absence of human serum; format: functional

Compound | inhibition [3] | EC50 [4] | Ratio EC50 [6] | EC50 [7] | also measured
CC(C)CN(C[C@@H](O)[C@H](Cc1ccccc1)NC(=O)O[C@H]1CO[C@H]2OCC[C@H]21)S(=O)(=O)c1ccc(N)cc1 | – | – | – | – | EC50 [1]: 0.82 nM
Cc1cccc(C)c1OCC(=O)N[C@@H](Cc1ccccc1)[C@@H](O)C[C@H](Cc1ccccc1)NC(=O)[C@H](C(C)C)N1CCCNC1=O [LOPINAVIR] | – | – | – | – | CC50 at 120 h [2]: > 10000 nM
Cc1cccc(C)c1CNC(=O)[C@H]1N(C(=O)[C@@H](O)[C@H](Cc2ccccc2)NC(=O)[C@@H](NC(=O)COc2cccc(N(C)C)c2)[C@H]2CCOC2)CSC1(C)C | 97% | < 3 nM | >5 | 15 nM | Ratio EC50 [5]: >55; CC50 at 120 h [2]: 60000 nM
Cc1ccccc1CNC(=O)[C@H]1N(C(=O)[C@@H](O)[C@H](Cc2ccccc2)NC(=O)c2cccc(O)c2C)CSC1(C)C | 48% | 60 nM | – | – | Ratio EC50 [5]: 46; EC50 [8]: 114 nM; Ratio EC50 [9]: 2; CC50 at 120 h [2]: 23000 nM
CN(C)c1cccc(OCC(=O)N[C@H](C(=O)N[C@@H](Cc2ccccc2)[C@H](O)C(=O)N2CSC(C)(C)[C@H]2C(=O)NC/C=C\CO)[C@H]2CCOC2)c1 | 94% | 567 nM | 3.6 | 2050 nM | –
C=CCNC(=O)[C@H]1N(C(=O)[C@@H](O)[C@H](Cc2ccccc2)NC(=O)[C@@H](NC(=O)COc2cccc(N(C)C)c2)[C@H]2CCOC2)CSC1(C)C | 95% | 8 nM | 24 | 190 nM | –
Cc1cccc(C)c1CNC(=O)[C@H]1N(C(=O)[C@@H](O)[C@H](Cc2ccccc2)NC(=O)[C@H](CC(N)=O)NC(=O)c2cc3ccccc3o2)CSC1(C)C | 97% | – | – | – | Ratio EC50 [10]: 1.6; EC50 [11]: 38 nM
Cc1cccc(C)c1CNC(=O)[C@H]1N(C(=O)[C@@H](O)[C@H](Cc2ccccc2)NC(=O)[C@@H](NC(=O)c2cc3ccccc3o2)C(C)C)CSC1(C)C | 93% | – | – | – | Ratio EC50 [10]: 61; EC50 [11]: 18 nM
Cc1ccccc1CNC(=O)[C@H]1N(C(=O)[C@@H](O)[C@H](Cc2ccccc2)NC(=O)[C@@H](NC(=O)c2cnc3ccccc3n2)[C@@H]2CCOC2)CSC1(C)C | 86% | 12 nM | 11 | 131 nM | –
COc1cccc2cc(C(=O)N[C@H](C(=O)N[C@@H](Cc3ccccc3)[C@H](O)C(=O)N3CSC(C)(C)[C@H]3C(=O)NCc3c(C)cccc3C)C(C)C)oc12 | 95% | – | – | – | Ratio EC50 [10]: >103; EC50 [11]: < 3 nM
Cc1cccc(C)c1CNC(=O)[C@H]1N(C(=O)[C@@H](O)[C@H](Cc2ccccc2)NC(=O)[C@@H](NC(=O)COc2cccc(Nc3ccccc3)c2)[C@H]2CCOC2)CSC1(C)C | 93% | 5 nM | 21 | 103 nM | Ratio EC50 [5]: 45; CC50 at 120 h [2]: 39000 nM
CSC[C@H](NC(=O)COc1cccc2cnccc12)C(=O)N[C@@H](Cc1ccccc1)[C@H](O)C(=O)N1CSC[C@H]1C(=O)NC(C)(C)C | 14% | – | – | – | EC50 [12]: 176 nM; Ratio EC50 [13]: 16; EC50 [8]: 2880 nM
Cc1ccccc1CNC(=O)[C@H]1N(C(=O)[C@@H](O)[C@H](Cc2ccccc2)NC(=O)[C@@H](NC(=O)c2cnc3ccccc3n2)[C@H]2CCOC2)CSC1(C)C | 97% | 4 nM | 21 | 84 nM | Ratio EC50 [5]: 24; CC50 at 120 h [2]: 10000 nM
Cc1cccc(C)c1CNC(=O)[C@H]1N(C(=O)[C@@H](O)[C@H](Cc2ccccc2)NC(=O)[C@@H](NC(=O)c2cc3ccccc3o2)[C@H]2CCOC2)CSC1(C)C | 97% | 12 nM | 7.5 | 90 nM | Ratio EC50 [5]: 57; CC50 at 120 h [2]: 38000 nM
Cc1ccccc1CNC(=O)[C@H]1N(C(=O)[C@@H](O)[C@H](Cc2ccccc2)NC(=O)[C@@H](NC(=O)c2ccc3ccccc3n2)[C@H]2CCOC2)CSC1(C)C | 96% | < 3 nM | >137 | 411 nM | –
COc1cccc2cc(C(=O)N[C@@H](CC(N)=O)C(=O)N[C@@H](Cc3ccccc3)[C@H](O)C(=O)N3CSC(C)(C)[C@H]3C(=O)NCc3c(C)cccc3C)oc12 | 96% | 60 nM | – | – | Ratio EC50 [5]: 1.4

Second part, led by results:

inhibition [3] | Compound | EC50 [4] | Ratio EC50 [6] | EC50 [7] | also measured
97% | Cc1ccccc1CNC(=O)[C@H]1N(C(=O)[C@@H](O)[C@H](Cc2ccccc2)NC(=O)[C@@H](NC(=O)COc2cccc3cnccc23)[C@H]2CCOC2)CSC1(C)C | 21 nM | 207 | 4350 nM | –
98% | Cc1cccc(C)c1CNC(=O)[C@H]1N(C(=O)[C@@H](O)[C@H](Cc2ccccc2)NC(=O)[C@@H](NC(=O)c2cc(=O)c3ccccc3o2)[C@H]2CCOC2)CSC1(C)C | 5 nM | 23 | 115 nM | –
98% | Cc1cccc(C)c1CNC(=O)[C@H]1N(C(=O)[C@@H](O)[C@H](Cc2ccccc2)NC(=O)[C@@H](NC(=O)COc2cccc3cnccc23)[C@H]2CCOC2)CSC1(C)C | 60 nM | 2.4 | 143 nM | –
97% | C=C(C)CNC(=O)[C@H]1N(C(=O)[C@@H](O)[C@H](Cc2ccccc2)NC(=O)[C@@H](NC(=O)COc2cccc(N(C)C)c2)[C@H]2CCOC2)CSC1(C)C | 7 nM | 7 | 49 nM | –
95% | CN(C)c1cccc(OCC(=O)N[C@H](C(=O)N[C@@H](Cc2ccccc2)[C@H](O)C(=O)N2CSC(C)(C)[C@H]2C(=O)N[C@H]2c3ccccc3C[C@H]2O)[C@H]2CCOC2)c1 | 4 nM | 20 | 79 nM | –
93% | CN(C)c1cccc(OCC(=O)N[C@H](C(=O)N[C@@H](Cc2ccccc2)[C@H](O)C(=O)N2CSC(C)(C)[C@H]2C(=O)NC2CCCC2)[C@H]2CCOC2)c1 | 10 nM | 10 | 103 nM | –
69% | Cc1ccccc1CNC(=O)[C@H]1N(C(=O)[C@@H](O)[C@H](Cc2ccccc2)NC(=O)[C@@H](NC(=O)c2ccc3ccccc3n2)[C@@H]2CCOC2)CSC1(C)C | 26 nM | 23 | 602 nM | –
97% | CN(C)c1cccc(OCC(=O)N[C@H](C(=O)N[C@@H](Cc2ccccc2)[C@H](O)C(=O)N2CSC(C)(C)[C@H]2C(=O)N[C@H]2CCc3ccccc32)[C@H]2CCOC2)c1 | 5 nM | 6 | 30 nM | –
